Columns and labels:
[1] = system: Rattus norvegicus; assay: Antiinflammatory activity against carrageenan-induced paw edema in Sprague-Dawley rat assessed as inhibition of paw volume at 20 mg/kg, po measured 180 mins post challenge by plethysmometer; format: functional; conditions: 3 h
[2] = system: Rattus norvegicus; assay: Antiinflammatory activity against carrageenan-induced paw edema in Sprague-Dawley rat assessed as paw volume at 20 mg/kg, po measured 120 mins post challenge by plethysmometer (reference value: 1.13 +/- 0.04 ml); format: functional
[3] = system: Rattus norvegicus; assay: Antiinflammatory activity against carrageenan-induced paw edema in Sprague-Dawley rat assessed as paw volume at 20 mg/kg, po measured 60 mins post challenge by plethysmometer (reference value: 0.90 +/- 0.03 ml); format: functional
[4] = system: Rattus norvegicus; assay: Antiulcerogenic activity in pylorus ligation-induced gastric ulcer Sprague-Dawley rat model assessed as pH of gastric juice at 7.2 mg/kg, po for 3 days (Rvb =2.60 +/-0.55 ); format: functional
[5] = system: Rattus norvegicus; assay: Antiulcerogenic activity in pylorus ligation-induced gastric ulcer Sprague-Dawley rat model assessed as pH of gastric juice at 3.6 mg/kg, po for 3 days (Rvb =2.60 +/-0.55 ); format: functional
[6] = system: Rattus norvegicus; assay: Antiulcerogenic activity in pylorus ligation-induced gastric ulcer Sprague-Dawley rat model assessed as volume of gastric juice at 7.2 mg/kg, po for 3 days (Rvb =5.96 +/-0.80 ml ); format: functional
[7] = system: Rattus norvegicus; assay: Antiulcerogenic activity in pylorus ligation-induced gastric ulcer Sprague-Dawley rat model assessed as volume of gastric juice at 3.6 mg/kg, po for 3 days (Rvb =5.96 +/-0.80 ml ); format: functional
[8] = system: Rattus norvegicus; assay: Antiulcerogenic activity in pylorus ligation-induced gastric ulcer Sprague-Dawley rat model assessed as stomach peptic activity measuring tyrosine release for 4 hrs at 7.2 mg/kg, po for 3 days (Rvb =5.70 +/-2.40 ug/ml ); format: functional
In short: (§1)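 Pylorus-ligated rat model as above (3-day oral dosing, 3.6 or 7.2 mg/kg, 5 h ligation). Gastric juice sample (0.1 ml) was incubated with 2.9 ml acid hemoglobin substrate (2.5 g/100 ml, pH 2.2) for 30 min at 37 °C. Reaction was stopped with ice-cold 0.6 M TCA and centrifuged. Liberated amino acids were read by Lowry, expressed as µg tyrosine/ml.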

[9] = system: Rattus norvegicus; assay: Antiulcerogenic activity in pylorus ligation-induced gastric ulcer Sprague-Dawley rat model assessed as stomach peptic activity measuring tyrosine release for 4 hrs at 3.6 mg/kg, po for 3 days (Rvb =5.70 +/-2.40 ug/ml ); format: functional; in short: as §1
[10] = system: Rattus norvegicus; assay: Antiulcerogenic activity in pylorus ligation-induced gastric ulcer Sprague-Dawley rat model assessed as stomach H+/K+-ATPase activity measuring Pi release per hour per mg protein at 7.2 mg/kg, po for 3 days (Rvb =11.44 +/-1.5 umol ); format: functional
[11] = system: Rattus norvegicus; assay: Antiulcerogenic activity in pylorus ligation-induced gastric ulcer Sprague-Dawley rat model assessed as stomach H+/K+-ATPase activity measuring Pi release per hour per mg protein at 3.6 mg/kg, po for 3 days (Rvb =11.44 +/-1.5 umol ); format: functional
[12] = system: Mus musculus; assay: Antiulcerogenic activity in ethanol-induced gastric ulcer Swiss albino mouse model assessed as inhibition of ulceration at 7.2 mg/kg administered intragastrically for 3 days relative to control; format: functional; conditions: Stomach, po, 72 h, route intragastric
In short: (§2)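 Mice, n = 6 per group, given 3.6 or 7.2 mg/kg, omeprazole 3.6 mg/kg, or vehicle (0.25% w/v carboxymethyl cellulose) for 3 days. After a 24 h fast, 90% ethanol (10 ml/kg) was given intragastrically. Animals were killed 1 h later. Stomachs were opened along the greater curvature and lesion lengths measured under a microscope.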

[13] = system: Mus musculus; assay: Antiulcerogenic activity in ethanol-induced gastric ulcer Swiss albino mouse model assessed as inhibition of ulceration at 3.6 mg/kg administered intragastrically for 3 days relative to control; format: functional; conditions: Stomach, po, 72 h, route intragastric; in short: as §2
[14] = system: Mus musculus; assay: Antiulcerogenic activity in ethanol-induced gastric ulcer Swiss albino mouse model assessed as lesion length at 7.2 mg/kg administered intragastrically for 3 days; format: functional, Stomach; conditions: route intragastric; in short: as §2
[15] = system: Mus musculus; assay: Antiulcerogenic activity in ethanol-induced gastric ulcer Swiss albino mouse model assessed as lesion length at 3.6 mg/kg administered intragastrically for 3 days; format: functional, Stomach; conditions: route intragastric; in short: as §2
[16] = system: Rattus norvegicus; assay: Antiinflammatory activity against carrageenan-induced paw edema in po dosed Sprague-Dawley rat assessed as inhibition of paw volume measured 180 mins post challenge by plethysmometer; format: functional, organism-based
[17] = system: Rattus norvegicus; assay: Antiinflammatory activity against carrageenan-induced paw edema in Sprague-Dawley rat assessed as inhibition of paw volume at 30 mg/kg, po measured 180 mins post challenge by plethysmometer; format: functional; conditions: 3 h
[18] = system: Rattus norvegicus; assay: Antiinflammatory activity against carrageenan-induced paw edema in Sprague-Dawley rat assessed as paw volume at 30 mg/kg, po measured 120 mins post challenge by plethysmometer (reference value: 1.13 +/- 0.04 ml); format: functional
[19] = system: Rattus norvegicus; assay: Antiinflammatory activity against carrageenan-induced paw edema in Sprague-Dawley rat assessed as paw volume at 30 mg/kg, po measured 60 mins post challenge by plethysmometer (reference value: 0.90 +/- 0.03 ml); format: functional
[20] = system: Rattus norvegicus; assay: Antiinflammatory activity against carrageenan-induced paw edema in Sprague-Dawley rat assessed as inhibition of paw volume at 10 mg/kg, po measured 180 mins post challenge by plethysmometer; format: functional; conditions: 3 h
[21] = system: Rattus norvegicus; assay: Antiinflammatory activity against carrageenan-induced paw edema in Sprague-Dawley rat assessed as paw volume at 10 mg/kg, po measured 120 mins post challenge by plethysmometer (reference value: 1.13 +/- 0.04 ml); format: functional
[22] = system: Rattus norvegicus; assay: Antiinflammatory activity against carrageenan-induced paw edema in Sprague-Dawley rat assessed as paw volume at 10 mg/kg, po measured 60 mins post challenge by plethysmometer (reference value: 0.90 +/- 0.03 ml); format: functional

SMILES	inhibition in vivo at 20 mg/kg [1]	Activity [2]	Activity [3]	pH [4]	pH [5]	Activity [6]	Activity [7]	Activity [8]	Activity [9]	Activity [10]	Activity [11]	inhibition in vivo at 7.2 mg/kg [12]	inhibition in vivo at 3.6 mg/kg [13]	Activity [15]	inhibition in vivo at 30 mg/kg [17]	Activity [18]	Activity [19]	inhibition in vivo at 10 mg/kg [20]	Activity [21]	Activity [22]	further results
O=C([O-])Cc1ccccc1Nc1c(Cl)cccc1Cl.[Na+] [DICLOFENAC SODIUM]	73%	0.35 mL	0.38 mL	–	–	–	–	–	–	–	–	–	–	–	–	–	–	–	–	–	–
COc1ccnc(CNc2ccc3[nH]c(C)nc3c2)c1OC	57%	0.69 mL	0.7 mL	4.01	3.64	2.6 mL	2.98 mL	4.74 µg/mL	5.02 µg/mL	6.88 µmol	7.91 µmol	46.8%	30%	88 mm	61%	0.65 mL	0.65 mL	15%	0.88 mL	0.7 mL	Activity [14]: 67 mm; inhibition [16]: Dose-dependent effect
COc1c(C)cnc(CNc2ccc3[nH]c(C)nc3c2)c1C	49%	0.67 mL	0.69 mL	–	–	–	–	–	–	–	–	–	–	–	53%	0.62 mL	0.64 mL	10%	0.88 mL	0.7 mL	–
Cc1nc2cc(NCc3ccccn3)ccc2n1C[C@@H](O)[C@H]1O[C@H](O)[C@@H](O)[C@H]1O	47%	0.69 mL	0.68 mL	4.41	4.04	2.3 mL	2.4 mL	4.44 µg/mL	4.72 µg/mL	6.02 µmol	6.91 µmol	54%	46%	68 mm	52%	0.64 mL	0.63 mL	8%	0.89 mL	0.69 mL	Activity [14]: 58 mm
COc1ccnc(CNc2ccc3c(c2)nc(C)n3C[C@@H](O)[C@H]2O[C@H](O)[C@@H](O)[C@H]2O)c1OC	62%	0.4 mL	0.44 mL	4.73	4.53	2.39 mL	2.56 mL	4.54 µg/mL	4.79 µg/mL	6.34 µmol	6.88 µmol	73%	61%	49 mm	72%	0.38 mL	0.41 mL	41%	0.52 mL	0.53 mL	Activity [14]: 34 mm
COc1ccnc(CNc2ccc3c(c2)nc(C)n3C[C@@H](O)[C@H]2O[C@H](O)[C@@H](O)[C@H]2O)c1C	53%	0.68 mL	0.68 mL	4.31	4.1	2.24 mL	2.31 mL	4.34 µg/mL	4.62 µg/mL	6 µmol	6.78 µmol	66.6%	57.9%	53 mm	58%	0.64 mL	0.63 mL	22%	0.88 mL	0.68 mL	Activity [14]: 42 mm
COc1c(C)cnc(CNc2ccc3c(c2)nc(C)n3C[C@@H](O)[C@H]2O[C@H](O)[C@@H](O)[C@H]2O)c1C	50%	0.48 mL	0.5 mL	4.39	4.14	2.38 mL	2.48 mL	4.56 µg/mL	4.8 µg/mL	6.62 µmol	7.01 µmol	76.2%	62.6%	47 mm	56%	0.43 mL	0.49 mL	36%	0.64 mL	0.61 mL	Activity [14]: 30 mm
COc1ccnc(CNc2ccc3[nH]c(C)nc3c2)c1C	52%	0.69 mL	0.69 mL	–	–	–	–	–	–	–	–	–	–	–	55%	0.65 mL	0.64 mL	11%	0.9 mL	0.7 mL	–
COc1ccc2[nH]c([S+]([O-])Cc3ncc(C)c(OC)c3C)nc2c1 (configuration not stated) [OMEPRAZOLE]	–	–	–	–	4.26	–	2.64 mL	–	4.92 µg/mL	–	7.1 µmol	–	68.3%	40 mm	–	–	–	–	–	–	–
Cc1nc2cc(NCc3ccccn3)ccc2[nH]1	32%	1.08 mL	0.9 mL	–	–	–	–	–	–	–	–	–	–	–	45%	1.03 mL	0.87 mL	10%	1.08 mL	0.97 mL	–

From ChEMBL document CHEMBL2331277, “Design, synthesis and pharmacological evaluation of omeprazole-like agents with anti-inflammatory activity” (2013)
